In ChEMBL document CHEMBL4043282, “Discovery of the First Potent, Selective, and Orally Bioavailable Signal Peptide Peptidase-Like 2a (SPPL2a) Inhibitor Displaying Pronounced Immunomodulatory Effects In Vivo” (J Med Chem, 2018):
Converted amounts (≈) assume the structure as drawn. The source made the active and inactive calls. The calls are words filed in the database; no cut-off is given here.

Assays:
[1] = Equilibrium solubility of the compound at pH 6.8 after 24 hrs by saturation shake flask based UV-HPLC method; format: physicochemical; details: buffer
[2] = target: T1, Signal peptide peptidase-like 2A (Mus musculus, UniProt Q9JJF9); test: Inhibition of mouse SPPL2a in A20 cells assessed as CD74/p8 accumulation by flow cytometry; format: cell-based
T1 sequence (Q9JJF9 whole entry): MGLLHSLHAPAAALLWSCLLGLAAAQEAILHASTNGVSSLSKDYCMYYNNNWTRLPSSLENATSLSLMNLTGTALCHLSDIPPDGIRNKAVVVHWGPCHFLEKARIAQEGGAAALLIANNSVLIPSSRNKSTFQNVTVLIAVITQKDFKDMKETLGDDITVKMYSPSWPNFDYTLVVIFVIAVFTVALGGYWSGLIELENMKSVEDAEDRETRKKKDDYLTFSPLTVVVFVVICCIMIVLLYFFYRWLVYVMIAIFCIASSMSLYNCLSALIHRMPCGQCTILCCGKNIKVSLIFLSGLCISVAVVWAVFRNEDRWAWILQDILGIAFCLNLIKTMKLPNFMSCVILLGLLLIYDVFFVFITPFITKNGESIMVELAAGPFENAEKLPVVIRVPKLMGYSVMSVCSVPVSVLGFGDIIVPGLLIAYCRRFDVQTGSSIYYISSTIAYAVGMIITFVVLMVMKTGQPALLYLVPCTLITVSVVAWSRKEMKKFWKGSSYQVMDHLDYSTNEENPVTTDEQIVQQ

[3] = Oral bioavailability in Sprague-Dawley rat at 1 mg/kg by LC/MS/MS analysis; format: ADME, organism-based; details: in vivo
[4] = target: T1, Signal peptide peptidase-like 2A; test: Inhibition of SPPL2a in mouse whole blood assessed as increase in CD74/p8 accumulation after 5.5 hrs by Western bot method
In short: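 Mouse whole blood (200 μL) with compound from 20× stock, 0.5% DMSO final, 5.5 h at 37 °C, 5% CO2 with rotation. RBC lysis, washes, lysis in Tris pH 6.8/Triton/deoxycholate buffer; Western blot with rat anti-mouse CD74 (In-1); p8 band intensity normalized to CD74 full-length/β-actin for dose response.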

[5] = Clearance in Sprague-Dawley rat at 1 mg/kg, iv by LC/MS/MS analysis; format: ADME, organism-based; details: in vivo
In short: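 Female Sprague−Dawley rats with femoral artery and vein catheters implanted 96−120 h beforehand; cassette dosing iv 1 mg/kg per compound in NMP/PEG200 (30:70); arterial blood into EDTA tubes at several times, frozen; LC-MS/MS vs standard curve with QCs within 70−130%; noncompartmental analysis.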

[6] = Inhibition of human gamma-secretase expressed in HEK293 cells using Notch1-VP16-Gal4 as substrate after 24 hrs by Bright-Glo luciferase reporter gene assay; format: cell-based; details: HEK293, 24 h
In short: (§1)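 HEK293 cells transiently transfected with human SPPL2a, VP16-TNFα(aa1-76)-NTF substrate and Gal4-luciferase reporter (SPPL2a), or human Notch1-VP16-Gal4 plus Gal4-luciferase reporter relying on endogenous γ-secretase.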

[7] = Clearance in Balb/c mouse at 5 mg/kg, iv by LC/MS/MS analysis; format: ADME, organism-based; details: in vivo
[8] = Octanol-buffer partition coefficient, log P of the compound by LC/MS/MS based shake flask method; format: physicochemical
Rattus norvegicus [9] = test: Dose normalized AUC in Sprague-Dawley rat at 3 mg/kg, po by LC/MS/MS analysis; format: ADME, organism-based; details: in vivo
In short: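 Female Sprague−Dawley rats catheterized (femoral artery/vein); cassette oral dosing 3 mg/kg per compound as aqueous Tween 80/CMC-Na suspension (0.5/0.5/99), 48 h after iv dose; arterial blood sampled over time into EDTA tubes; LC-MS/MS with QC acceptance 70−130%; noncompartmental PK.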

[10] = target: T2, Signal peptide peptidase-like 2A (Homo sapiens, UniProt Q8TCT8); test: Inhibition of human SPPL2a expressed in HEK293 cells using GAL4-VP16 fusedTNFalpha (1 to 76)-NTF as substrate after 24 hrs by Bright-Glo luciferase reporter gene assay; format: cell-based; in short: as §1
T2 sequence (Q8TCT8 whole entry): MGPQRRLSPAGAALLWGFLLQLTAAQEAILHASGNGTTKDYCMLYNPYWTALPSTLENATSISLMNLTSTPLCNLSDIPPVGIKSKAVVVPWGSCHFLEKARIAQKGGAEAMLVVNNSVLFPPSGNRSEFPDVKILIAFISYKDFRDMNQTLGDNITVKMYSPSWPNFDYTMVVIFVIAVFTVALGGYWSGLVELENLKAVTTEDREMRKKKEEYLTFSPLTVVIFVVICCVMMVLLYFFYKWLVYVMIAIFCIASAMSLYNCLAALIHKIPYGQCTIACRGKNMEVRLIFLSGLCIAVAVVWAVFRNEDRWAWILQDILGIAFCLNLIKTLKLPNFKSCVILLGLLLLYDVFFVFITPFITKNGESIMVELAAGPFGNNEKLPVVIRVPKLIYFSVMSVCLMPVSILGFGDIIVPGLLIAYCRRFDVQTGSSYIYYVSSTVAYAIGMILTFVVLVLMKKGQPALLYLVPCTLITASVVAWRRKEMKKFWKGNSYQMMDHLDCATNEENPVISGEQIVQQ

Mus musculus [11] = test: In vivo inhibition of SPPL2a in mouse assessed as increase in CD74/p8 accumulation in splenocytes at 10 to 100 mg/kg, po administered as single dose measured after 4 hrs by Western blot method; format: functional, organism-based
Mus musculus [12] = test: In vivo inhibition of mouse gamma-secretase assessed as effect on Hes1 mRNA level in jejunum at 100 mg/kg, po administered as single dose by RT-PCR method; format: organism-based
In short: (§2)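 Thymus and jejunum excised into RNALater, 4 °C overnight, washed, frozen at −80 °C; total RNA from 10 mg tissue by MagNA Pure LC; Hes1 measured by TaqMan real-time PCR; significance by two-tailed heteroscedastic Student's t-test.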

Mus musculus [13] = test: In vivo inhibition of SPPL2a in mouse assessed as increase in CD74/p8 accumulation in splenocytes at 100 mg/kg, po administered as single dose measured after 4 hrs by Western blot method; format: functional, organism-based
[14] = Selectivity ratio of IC50 for human gamma-secretase expressed in HEK293 cells to IC50 for human SPPL2a expressed in HEK293 cells
In short: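 HEK293 transiently transfected: SPPL2a arm with human SPPL2a, VP16-TNFα(aa1-76)-NTF and Gal4-luciferase; γ-secretase arm with human Notch1-VP16-Gal4 plus reporter (endogenous γ-secretase). Compound added 3 h after plating, 10 μM–0.3 nM final, triplicate, 24 h at 37 °C; luminescence read. IC50 from concentration vs normalised luminescence; ratio of the two IC50s.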

Rattus norvegicus [15] = test: Dose normalized AUC in Wistar rat at 10 mg/kg, po bid by LC/MS/MS analysis; format: ADME, organism-based; details: in vivo
[16] = Inhibition of human SPP expressed in human U2OS cells using EGFP-labeled EnvSigSeq-SEAP as substrate after 24 hrs by Hoechst staining based high content imaging assay; format: cell-based
In short: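 Stable U-2 OS lines expressing human SPPL2a, SPPL2b or SPP constitutively (mouse SPPL2a line analogous, mouse TNFα(aa1-77)-NTF-EGFP-NLS) with doxycycline-inducible EGFP substrate. 3000 cells/well, 3−4 h, then 11-point inhibitor 100 μM to 1 nM, 0.9% DMSO, 5 μg/mL doxycycline, 24 h 37 °C. PFA fixed, Hoechst nuclei; nuclear minus cytoplasmic EGFP intensity; inhibition vs 0.5 μM reference and DMSO; IC50 by nonlinear regression.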

Mus musculus [17] = test: In vivo inhibition of mouse gamma-secretase assessed as effect on Hes1 mRNA level in thymus at 100 mg/kg, po administered as single dose by RT-PCR method; format: organism-based; in short: as §2

Compound | IC50 [6] | logP [8] | IC50 [10] | Ratio IC50 [14] | other results
Cc1ccc(NC(=O)C[C@@H](C)C(=O)N[C@@H]2C(=O)N3CCCN3Cc3ccccc32)cc1 | 27 nM | – | – | – | –
CC(C)C[C@H](NC(=O)OCc1ccccc1)C(=O)N[C@@H](CC(C)C)C(=O)NCC(=O)CNC(=O)[C@H](CC(C)C)NC(=O)[C@H](CC(C)C)NC(=O)OCc1ccccc1 | > 10000 nM | – | 6 nM | >1666 | –
Cc1ncc(F)cc1NC(=O)C[C@H](C(=O)N[C@@H]1C(=O)N2CCCN2C(=O)c2ccccc21)C1CC1 | > 10000 nM | 1.6 | – | – | IC50 [2]: 496 nM
Cc1ncccc1NC(=O)C[C@@H](C)C(=O)N[C@@H]1C(=O)N2CCCN2Cc2ccccc21 | > 10000 nM | – | 1020 nM | – | solubility thermodynamic at 24 h [1]: > 1000 µM
Cc1ncc(F)cc1NC(=O)C[C@@H](C)C(=O)N[C@@H]1C(=O)N2CCCN2Cc2c(F)cccc21 | 7800 nM | 2.1 | 76 nM | – | solubility thermodynamic at 24 h [1]: 257 µM (≈ 118 µg/mL); IC50 [2]: 121 nM; bioavailability [3]: 54%; clearance [5]: 15 mL/min/kg; AUC/dose (Rattus norvegicus [9]): 1522 nM·h

Continued, in another order:

IC50 [6] | logP [8] | IC50 [10] | Compound | Ratio IC50 [14] | other results
8200 nM | 1.7 | 44 nM | Cc1ncc(F)cc1NC(=O)C[C@@H](C)C(=O)N[C@@H]1C(=O)N2CCCN2Cc2ccccc21 | – | solubility thermodynamic at 24 h [1]: > 1000 µM; IC50 [2]: 97 nM; bioavailability [3]: 100%; IC50 [4]: 50 nM; clearance [5]: 34 mL/min/kg; clearance [7]: 32 mL/min/kg; AUC/dose (Rattus norvegicus [9]): 157 nM·h
< 0.3 nM | – | 10 nM | C[C@H](NC(=O)[C@@H](O)c1cc(F)cc(F)c1)C(=O)N[C@@H]1C(=O)N(C)c2ccccc2-c2ccccc21 | <1 | Activity (Mus musculus [11]): Active; Activity (Mus musculus [12]): Toxic; Activity (Mus musculus [13]): Active; AUC/dose (Rattus norvegicus [15]): 63 nM·h; IC50 [16]: 50 nM; Activity (Mus musculus [17]): Toxic
17 nM | – | 5 nM | C[C@H](CC(=O)Nc1cc(F)cc(F)c1)C(=O)N[C@@H]1C(=O)N2CCCN2Cc2ccccc21 | 3 | –
610 nM | – | 70 nM | Cc1cccc(NC(=O)C[C@@H](C)C(=O)N[C@@H]2C(=O)N3CCCN3Cc3ccccc32)c1 | 9 | –
> 10000 nM | – | 2850 nM | C[C@H](CC(=O)Nc1ccccc1C(F)(F)F)C(=O)N[C@@H]1C(=O)N2CCCN2Cc2ccccc21 | >3 | –
> 10000 nM | 0.9 | – | Cc1ncc(F)cc1NC(=O)C[C@@H](C)C(=O)N[C@@H]1C(=O)N2CCCN2C(=O)c2ccccc21 | – | –
